Screening data as filed in PubChem BioAssay.
Sampled rows, rich in hits. Any-hit rate of the full collection: about 3%.
NR3A LBD binder = modulates the human NR3A ligand-binding domain; NR3A LBD differential scanning fluorimetry, Tm shift; 0% = protein alone, 100% = glycine-bound protein; Tm shift relative to glycine control, % at 25 µM; 340,000 tested, 2.5% active;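 active means melting temperature shift of at least 10% of the positive control shift, at one fixed dose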
aDG glyco up = increases alpha dystroglycan glycosylation; AID 624168; Pro5-aDG cells, alpha-DG glycosylation AlphaScreen (IIH6); 0% Pro5, 100% B10-LARGE cell signal; 360,000 tested, 0.22% active; activation, % at 10 µM;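 active means activation of at least 8% versus controls, or a plate z-score of at least 8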;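 further: Pro5 are CHO cells carrying HIG-tagged alpha-DG that lacks glycosylation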
GASC-1 inh = inhibitors of human GASC-1 (JMJD2C) demethylase; Q9H3R0; GST-JMJD2C(1-420) H3K9me3 demethylation, DELFIA europium; inhibition, % at 2.35 µM; 330,000 tested, 0.069% active;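 active means more than half of a compound's replicate wells show inhibition beyond 50%, single wells judged on their own value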;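 further: signal counts dimethyl H3K9 product captured on neutravidin plate; 0% = median of DMSO wells and 100% = 0.3 times that DMSO median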
GC-B act = GC-B (human) receptor activation; HEK293-GC-B cells, CNP EC30, cGMP TR-FRET; 0% at EC30 CNP, 100% saturating CNP; activation, % at 10 µM; 370,000 tested, 0.11% active; AID 1920062;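 active means activation at 10 µM reaching about 35% in either raw or pattern-adjusted values, limit read from the data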
Target sequence (P20594 whole entry, looked up): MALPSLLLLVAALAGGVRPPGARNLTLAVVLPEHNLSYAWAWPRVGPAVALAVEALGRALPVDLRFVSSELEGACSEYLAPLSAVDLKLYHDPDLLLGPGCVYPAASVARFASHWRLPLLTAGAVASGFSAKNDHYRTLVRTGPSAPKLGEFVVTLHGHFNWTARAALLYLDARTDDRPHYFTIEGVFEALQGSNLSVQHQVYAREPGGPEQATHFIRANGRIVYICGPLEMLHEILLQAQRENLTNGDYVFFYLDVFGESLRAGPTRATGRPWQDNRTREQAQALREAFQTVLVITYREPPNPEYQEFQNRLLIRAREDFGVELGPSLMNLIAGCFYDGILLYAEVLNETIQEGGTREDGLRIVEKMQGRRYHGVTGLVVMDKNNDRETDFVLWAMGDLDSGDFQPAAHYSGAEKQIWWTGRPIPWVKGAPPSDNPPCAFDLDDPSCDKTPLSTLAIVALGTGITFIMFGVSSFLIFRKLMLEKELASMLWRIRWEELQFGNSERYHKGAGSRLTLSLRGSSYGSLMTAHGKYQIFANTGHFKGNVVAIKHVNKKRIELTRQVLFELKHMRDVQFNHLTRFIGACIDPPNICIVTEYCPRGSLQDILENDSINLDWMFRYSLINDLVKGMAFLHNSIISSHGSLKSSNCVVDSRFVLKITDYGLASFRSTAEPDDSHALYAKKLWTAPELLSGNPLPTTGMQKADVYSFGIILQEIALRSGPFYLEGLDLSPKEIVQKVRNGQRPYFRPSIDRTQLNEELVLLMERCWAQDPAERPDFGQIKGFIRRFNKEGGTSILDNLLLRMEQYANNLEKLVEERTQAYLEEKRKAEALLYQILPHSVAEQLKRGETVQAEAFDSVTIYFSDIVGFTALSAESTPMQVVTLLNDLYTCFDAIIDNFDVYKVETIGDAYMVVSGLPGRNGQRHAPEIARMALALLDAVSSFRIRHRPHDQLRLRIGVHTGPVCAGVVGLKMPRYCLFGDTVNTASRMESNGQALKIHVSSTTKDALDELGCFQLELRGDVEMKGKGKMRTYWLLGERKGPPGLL
NPR1 activator = GC-A (human) enzyme activation. activation, % at 10 µM. P16066. 370,000 tested, 0.14% active. HEK293 GC-A cells, cGMP TR-FRET, EC30 ANP; 0% at EC30 ANP, 100% saturating ANP; in the data active means activation above about 40%
Lipid droplet = hepatic lipid droplet formation modulation; inhibition, % at 6.5 µM; AML12 mouse hepatocytes, oleate lipid droplets, BODIPY imaging; 240,000 tested, 0.4% active;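 active means lipid droplet intensity inhibited by at least 50%, with more than 500 cells counted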
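Assay system: AML12 hepatocytes (mouse); Probe or stimulus: oleic acid at 100 µM to induce lipid droplet formation; Dosing: compound at 6.5 µM only; Schedule: compound with oleate, overnight; Detection: fluorescence imaging, 20x objective, two fields per well; Measure: % inhibition of lipid droplet signal.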
Numbers without * were called inactive; ! = not confirmed by another sample.

How did CN(CC(=O)Nc1cccc(F)c1)C(=O)c1cn(-c2ccccc2)nc1-c1ccc(F)cc1 do in these assays?
NR3A LBD binder: 35*; aDG glyco up: 0; GASC-1 inh: -1; GC-B act: -4; NPR1 activator: -3

What do the screens show for `O=C(NCCc1c[nH]c2ccccc12)C(=O)NCC1OCCN1S(=O)(=O)c1ccccc1` (stereo unspecified)?
NR3A LBD binder: -9; aDG glyco up: 0; GASC-1 inh: 5; GC-B act: 6; NPR1 activator: -3; Lipid droplet: -18

How did COc1ccc2oc(=O)c(-c3csc(Nc4ccc(O)cc4)n3)cc2c1 do in these assays?
NR3A LBD binder: 11*; aDG glyco up: 0; GASC-1 inh: 0; GC-B act: -5; NPR1 activator: 6; Lipid droplet: 0

Results for CN(c1ccccc1)S(=O)(=O)c1ccc(Cl)c(C(=O)Nc2ccc(-c3nc4ccccc4[nH]3)cc2)c1 ?
NR3A LBD binder: 19*; aDG glyco up: 0; GASC-1 inh: 2; GC-B act: 11; NPR1 activator: 7; Lipid droplet: 30

What do the screens show for `COc1ccccc1NC(=O)c1c(Nc2ccccc2F)sc(C(=O)Nc2cccc(Cl)c2)c1N`?
NR3A LBD binder: 29*; aDG glyco up: 0; GASC-1 inh: 6; GC-B act: 1; NPR1 activator: -3; Lipid droplet: 17

What do the screens show for `CCc1nn(CCCC(=O)NCc2ccc(OC(C)C)cc2)c(=O)c2cc3occc3n12`?
NR3A LBD binder: 16*; aDG glyco up: 0; GASC-1 inh: 9; GC-B act: -7; NPR1 activator: 2; Lipid droplet: 26

How did COc1ccccc1NC(=O)Nc1ccc2c(c1)CCC2 do in these assays?
NR3A LBD binder: 3; aDG glyco up: 0; GASC-1 inh: 1; GC-B act: -1; NPR1 activator: -3; Lipid droplet: -2

Results for N=C1S/C(=C\c2cccc3ccccc23)C(=O)N1c1ccc(F)cc1 ?
NR3A LBD binder: 11*; aDG glyco up: 0; GASC-1 inh: 13; GC-B act: -4; NPR1 activator: 0; Lipid droplet: -3

What do the screens show for `O=C(Nc1ccc(C(F)(F)F)cc1)c1cc(S(=O)(=O)NCC2COc3ccccc3O2)ccc1F` (stereo unspecified)?
NR3A LBD binder: 32*; aDG glyco up: 4; GASC-1 inh: 1; GC-B act: 0; NPR1 activator: -7; Lipid droplet: -22

What do the screens show for `CCn1c(SCC(=O)Nc2cc(C)on2)nc2c([nH]c3ccccc32)c1=O`?
NR3A LBD binder: 0; aDG glyco up: 0; GASC-1 inh: -2; GC-B act: -1; NPR1 activator: 59*; Lipid droplet: -22

What do the screens show for `COc1ccc(C(=O)Nc2cc3c(cc2OC)CCCC3)cc1Br`?
NR3A LBD binder: 11*; aDG glyco up: 0; GASC-1 inh: -3; GC-B act: -8; NPR1 activator: -5

What do the screens show for `Cc1ccc2nc(-c3ccc(SCC(=O)Nc4ccc5c(c4)OCCO5)nc3)[nH]c2c1`?
NR3A LBD binder: 26*; aDG glyco up: 0; GASC-1 inh: 20; GC-B act: 6; NPR1 activator: 2; Lipid droplet: -3

Results for Cc1ccc2nc(C)c(C(=O)N/N=C/c3ccco3)cc2c1 ?
NR3A LBD binder: 11*; aDG glyco up: 0; GASC-1 inh: -1; GC-B act: -1; NPR1 activator: -5; Lipid droplet: 2

How did COc1cccc(Oc2cn[nH]c2-c2ccc(O)cc2O)c1 do in these assays?
NR3A LBD binder: 28*; aDG glyco up: 4; GASC-1 inh: -68; GC-B act: 15; NPR1 activator: 55*; Lipid droplet: 22

What do the screens show for `CCc1nnc(NC(=O)c2sc3nc4cc(C)ccc4cc3c2N)s1`?
NR3A LBD binder: 20*; aDG glyco up: 0; GASC-1 inh: -8; GC-B act: 0; NPR1 activator: 4

Results for CCOC(=O)CCCSc1nc(-c2ccc3c(c2)OCO3)cc(C(F)(F)F)c1C#N ?
NR3A LBD binder: 4; aDG glyco up: 0; GASC-1 inh: 2; GC-B act: 11; NPR1 activator: 51*; Lipid droplet: -16

Results for CCOc1cc(C(=O)O)cc(Cl)c1OC ?
NR3A LBD binder: 21*; aDG glyco up: 0; GASC-1 inh: 2; GC-B act: -2; NPR1 activator: 2; Lipid droplet: 2

How did N#Cc1ccc(S(=O)(=O)N2CCCc3nc(-c4ccc(F)cc4)ccc32)cc1 do in these assays?
GC-B act: -8; NPR1 activator: -2

How did O=C(Oc1ccc[nH]c1=O)c1ccccc1 do in these assays?
aDG glyco up: 0; GC-B act: 2; NPR1 activator: 4

How did COc1ccc(NC(=O)Nc2nnc(-c3ccncc3)s2)cc1 do in these assays?
NR3A LBD binder: 11*; aDG glyco up: 0; GASC-1 inh: -3; GC-B act: 5; NPR1 activator: 0; Lipid droplet: 25

What do the screens show for `CCOc1cc(/C=C2/C(=O)ON=C2C)ccc1O`?
NR3A LBD binder: 3; aDG glyco up: 0; GASC-1 inh: 8; GC-B act: 1; NPR1 activator: 10; Lipid droplet: 2

What do the screens show for `O=C(NCCc1c[nH]c2ccccc12)c1cc([N+](=O)[O-])cc([N+](=O)[O-])c1`?
NR3A LBD binder: -1; aDG glyco up: 0; GASC-1 inh: -7; GC-B act: -1; NPR1 activator: 2; Lipid droplet: 7

Results for S=C(NCCCc1ccccc1)Nc1ccccc1 ?
NR3A LBD binder: -9; aDG glyco up: 0; GASC-1 inh: 0; GC-B act: -2; NPR1 activator: 2; Lipid droplet: 8

What do the screens show for `CCCCCc1ccc(-c2nnc(N)s2)cc1`?
NR3A LBD binder: 0; aDG glyco up: 2; GASC-1 inh: -10; GC-B act: -6; NPR1 activator: 1; Lipid droplet: -9

How did CN(C)CCC(c1ccc(Cl)cc1)c1ccccn1 (stereo unspecified) do in these assays?
NR3A LBD binder: 16*!; aDG glyco up: 0; GASC-1 inh: -6; GC-B act: -12; NPR1 activator: -17; Lipid droplet: -2

Results for O=C(Nc1nc2cc3c(cc2s1)OCO3)c1cccc(N2C(=O)CCC2=O)c1 ?
NR3A LBD binder: -1; aDG glyco up: 0; GASC-1 inh: 6; GC-B act: 3; NPR1 activator: 40; Lipid droplet: -2
